Values after ≈ are worked out from the molar mass of the structure shown.
Legend:
[1] = Association constant to Ac2-L-Lys-D-Ala-D-Ala determined at pH 9; Value ranges from (9.5E4-3.5E5)
Enterococcus faecalis = assay: Minimum inhibitory concentration against Enterococcus faecalis ATCC 7080; format: functional
Outline: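 Microbroth dilution MIC (µg/mL), final inoculum 10^4 cfu/mL, incubated 24 h at 37 °C in air.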

Staphylococcus aureus = assay: Minimum inhibitory concentration against Staphylococcus aureus L 165; format: functional
Outline: (§1)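 MIC (µg/mL) by microbroth dilution in Iso-Sensitest broth; final inoculum 10^4 cfu/mL; 24 h at 37 °C in air.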

[2] = system: Staphylococcus epidermidis; assay: Minimum inhibitory concentration against Staphylococcus epidermidis ATCC 12228; format: functional; outline: as §1
Streptococcus pneumoniae = assay: Minimum inhibitory concentration against Streptococcus pneumoniae L 44; format: functional
Outline: (§2)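 MIC (µg/mL) by microbroth dilution in Todd-Hewitt broth, final inoculum 10^4 cfu/mL, incubated 24 h at 37 °C in air.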

[3] = system: Staphylococcus haemolyticus; assay: Minimum inhibitory concentration against Staphylococcus haemolyticus L 602; format: functional; outline: as §1
Streptococcus pyogenes [4] = assay: Minimum inhibitory concentration against Streptococcus pyogenes L 49; format: functional; outline: as §2
Escherichia coli = assay: Minimum inhibitory concentration against Escherichia coli L 47; format: functional; outline: as §1
Proteus vulgaris = assay: Minimum inhibitory concentration against Proteus vulgaris ATCC 881; format: functional; outline: as §1
Pseudomonas aeruginosa = assay: Minimum inhibitory concentration against Pseudomonas aeruginosa ATCC 10145; format: functional; outline: as §1
Streptococcus pyogenes [5] = assay: Efficacy of compound administered perorally against Streptococcus pyogenes L 49 Septicemia in mouse; format: functional; settings: po
Outline: (§3)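 Mice were infected intraperitoneally with about 10^5 Strep. pyogenes L 49 cells, about 100 times the 50% lethal dose. Groups of 5–8 mice were treated once right after challenge, by the route stated in the line. ED50 (mg/kg) was derived from percentage survival at each dose on day 7 (Spearman-Kärber).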

Streptococcus pyogenes [6] = assay: Efficacy of compound administered subcutaneously against Streptococcus pyogenes L 49 Septicemia in mouse; format: functional; settings: sc; outline: as §3

For CC(=O)N[C@@H]1[C@H](O[C@@H]2c3ccc(c(Cl)c3)Oc3cc4cc(c3O[C@@H]3O[C@@H](CO)[C@@H](O)[C@H](O)[C@@H]3NC(=O)CCCCCCC(C)C)Oc3ccc(cc3Cl)C[C@H]3NC(=O)[C@H](N)c5ccc(O)c(c5)Oc5cc(O)cc(c5)[C@H](NC3=O)C(=O)N[C@H]4C(=O)N[C@H]3C(=O)N[C@@H]2C(=O)N[C@H](C(=O)NCCCNCCCN)c2cc(O)cc(O[C@H]4O[C@H](CO)[C@@H](O)[C@@H](O)[C@@H]4O)c2-c2cc3ccc2O)O[C@@H](CO)[C@@H](O)[C@@H]1O, the Ka [1] was 350000 M⁻¹, the MIC (Enterococcus faecalis) was 0.5 µg/mL (≈ 0.251 µM) and the MIC (Staphylococcus aureus) was 1 µg/mL (≈ 0.502 µM). It also gave an MIC [2] of 0.25 µg/mL (≈ 0.125 µM), an MIC (Streptococcus pneumoniae) of 0.125 µg/mL (≈ 0.0627 µM) and an MIC [3] of 2 µg/mL (≈ 1 µM). The MIC (Streptococcus pyogenes [4]) was 0.125 µg/mL (≈ 0.0627 µM).

Work on N[C@H]1C(=O)N[C@@H]2Cc3ccc(c(Cl)c3)Oc3cc4cc(c3O)Oc3ccc(cc3Cl)[C@@H](O)[C@@H]3NC(=O)[C@H](NC(=O)[C@@H]4NC(=O)[C@@H](NC2=O)c2cc(O)cc(c2)Oc2cc1ccc2O)c1ccc(O)c(c1)-c1c(O)cc(O)cc1[C@@H](C(=O)NCCN1CCCCNCCCC1)NC3=O yielded an MIC (Enterococcus faecalis) of 0.125 µg/mL (≈ 0.0915 µM), an MIC (Escherichia coli) of 8 µg/mL (≈ 5.86 µM) and an MIC (Proteus vulgaris) of 64 µg/mL (≈ 46.8 µM). It also gave an MIC (Pseudomonas aeruginosa) of 64 µg/mL (≈ 46.8 µM), an MIC (Staphylococcus aureus) of 0.125 µg/mL (≈ 0.0915 µM) and an MIC [2] of 0.063 µg/mL (≈ 0.0461 µM). The MIC (Streptococcus pneumoniae) was 0.125 µg/mL (≈ 0.0915 µM), the MIC [3] was 0.125 µg/mL (≈ 0.0915 µM) and the MIC (Streptococcus pyogenes [4]) was 0.063 µg/mL (≈ 0.0461 µM).

Work on NCCCN1CCCCN(CCCNC(=O)[C@H]2NC(=O)[C@H]3NC(=O)[C@H](NC(=O)[C@@H]4NC(=O)[C@H]5NC(=O)[C@@H](Cc6ccc(c(Cl)c6)Oc6cc4cc(c6O)Oc4ccc(cc4Cl)[C@H]3O)NC(=O)[C@H](N)c3ccc(O)c(c3)Oc3cc(O)cc5c3)c3ccc(O)c(c3)-c3c(O)cc(O)cc32)CCCC1 yielded an MIC (Enterococcus faecalis) of 0.125 µg/mL (≈ 0.087 µM), an MIC (Escherichia coli) of 4 µg/mL (≈ 2.78 µM) and an MIC (Proteus vulgaris) of 128 µg/mL (≈ 89.1 µM). For the same molecule, the MIC (Pseudomonas aeruginosa) was 16 µg/mL (≈ 11.1 µM), the MIC (Staphylococcus aureus) was 0.063 µg/mL (≈ 0.0438 µM) and the MIC [2] was 0.063 µg/mL (≈ 0.0438 µM). It also gave an MIC (Streptococcus pneumoniae) of 0.125 µg/mL (≈ 0.087 µM), an MIC [3] of 0.125 µg/mL (≈ 0.087 µM) and an MIC (Streptococcus pyogenes [4]) of 0.063 µg/mL (≈ 0.0438 µM).

With CC(=O)N[C@@H]1[C@H](O[C@@H]2c3ccc(c(Cl)c3)Oc3cc4cc(c3O[C@@H]3O[C@@H](CO)[C@@H](O)[C@H](O)[C@@H]3NC(=O)CCCCCCC(C)C)Oc3ccc(cc3Cl)C[C@H]3NC(=O)[C@H](N)c5ccc(O)c(c5)Oc5cc(O)cc(c5)[C@H](NC3=O)C(=O)N[C@H]4C(=O)N[C@H]3C(=O)N[C@@H]2C(=O)N[C@H](C(=O)O)c2cc(O)cc(O[C@H]4O[C@H](CO)[C@@H](O)[C@@H](O)[C@@H]4O)c2-c2cc3ccc2O)O[C@@H](CO)[C@@H](O)[C@@H]1O the MIC (Enterococcus faecalis) was 0.125 µg/mL (≈ 0.0665 µM), the MIC (Staphylococcus aureus) was 0.125 µg/mL (≈ 0.0665 µM) and the ED50 (Streptococcus pyogenes [5]) was greater than 170 mg/kg. It also gave an ED50 (Streptococcus pyogenes [6]) of 0.12 mg/kg, an MIC [2] of 0.125 µg/mL (≈ 0.0665 µM) and an MIC (Streptococcus pneumoniae) of 0.063 µg/mL (≈ 0.0335 µM). It also gave an MIC [3] of 8 µg/mL (≈ 4.26 µM) and an MIC (Streptococcus pyogenes [4]) of 0.063 µg/mL (≈ 0.0335 µM).

With CC(=O)N[C@@H]1[C@H](O[C@@H]2c3ccc(c(Cl)c3)Oc3cc4cc(c3O[C@@H]3O[C@@H](CO)[C@@H](O)[C@H](O)[C@@H]3NC(=O)CCCCCCC(C)C)Oc3ccc(cc3Cl)C[C@H]3NC(=O)[C@H](N)c5ccc(O)c(c5)Oc5cc(O)cc(c5)[C@H](NC3=O)C(=O)N[C@H]4C(=O)N[C@H]3C(=O)N[C@@H]2C(=O)N[C@H](C(=O)N2CCNCCNCCNCCNCCNCC2)c2cc(O)cc(O[C@H]4O[C@H](CO)[C@@H](O)[C@@H](O)[C@@H]4O)c2-c2cc3ccc2O)O[C@@H](CO)[C@@H](O)[C@@H]1O the Ka [1] was 350000 M⁻¹, the MIC (Enterococcus faecalis) was 0.125 µg/mL (≈ 0.059 µM) and the MIC (Staphylococcus aureus) was 0.25 µg/mL (≈ 0.118 µM). The MIC [2] was 0.125 µg/mL (≈ 0.059 µM), the MIC (Streptococcus pneumoniae) was 0.063 µg/mL (≈ 0.0297 µM) and the MIC [3] was 8 µg/mL (≈ 3.77 µM). It also gave an MIC (Streptococcus pyogenes [4]) of 0.063 µg/mL (≈ 0.0297 µM).

CC(=O)N[C@@H]1[C@H](O[C@@H]2c3ccc(c(Cl)c3)Oc3cc4cc(c3O[C@@H]3O[C@@H](CO)[C@@H](O)[C@H](O)[C@@H]3NC(=O)CCCCCCC(C)C)Oc3ccc(cc3Cl)C[C@H]3NC(=O)[C@H](N)c5ccc(O)c(c5)Oc5cc(O)cc(c5)[C@H](NC3=O)C(=O)N[C@H]4C(=O)N[C@H]3C(=O)N[C@@H]2C(=O)N[C@H](C(=O)NCCNCCCNCCN)c2cc(O)cc(O[C@H]4O[C@H](CO)[C@@H](O)[C@@H](O)[C@@H]4O)c2-c2cc3ccc2O)O[C@@H](CO)[C@@H](O)[C@@H]1O gave a Ka [1] of 350000 M⁻¹, an MIC (Enterococcus faecalis) of 0.125 µg/mL (≈ 0.0618 µM) and an MIC (Staphylococcus aureus) of 0.125 µg/mL (≈ 0.0618 µM). It also gave an MIC [2] of 0.063 µg/mL (≈ 0.0312 µM), an MIC (Streptococcus pneumoniae) of 0.125 µg/mL (≈ 0.0618 µM) and an MIC [3] of 0.125 µg/mL (≈ 0.0618 µM). For the same molecule, the MIC (Streptococcus pyogenes [4]) was 0.063 µg/mL (≈ 0.0312 µM).

CC(=O)N[C@@H]1[C@H](O[C@@H]2c3ccc(c(Cl)c3)Oc3cc4cc(c3O[C@@H]3O[C@@H](CO)[C@@H](O)[C@H](O)[C@@H]3NC(=O)CCCCCCC(C)C)Oc3ccc(cc3Cl)C[C@H]3NC(=O)[C@H](N)c5ccc(O)c(c5)Oc5cc(O)cc(c5)[C@H](NC3=O)C(=O)N[C@H]4C(=O)N[C@H]3C(=O)N[C@@H]2C(=O)N[C@H](C(=O)N2CCCCN(CCCN(C)C)CCCC2)c2cc(O)cc(O[C@H]4O[C@H](CO)[C@@H](O)[C@@H](O)[C@@H]4O)c2-c2cc3ccc2O)O[C@@H](CO)[C@@H](O)[C@@H]1O gave a Ka [1] of 350000 M⁻¹, an MIC (Enterococcus faecalis) of 0.125 µg/mL (≈ 0.0598 µM) and an MIC (Staphylococcus aureus) of 0.125 µg/mL (≈ 0.0598 µM). For the same molecule, the MIC [2] was 0.063 µg/mL (≈ 0.0302 µM), the MIC (Streptococcus pneumoniae) was 0.125 µg/mL (≈ 0.0598 µM) and the MIC [3] was 0.5 µg/mL (≈ 0.239 µM). For the same molecule, the MIC (Streptococcus pyogenes [4]) was 0.063 µg/mL (≈ 0.0302 µM).

Reference: ChEMBL document CHEMBL1125337, “Synthesis and antibacterial activity of a series of basic amides of teicoplanin and deglucoteicoplanin with polyamines” (J Med Chem, 1992)
